High-throughput results deposited in PubChem BioAssay by several laboratories.
Shown are actives, neighbours in structure and some others; about 4.7% of the full set was active somewhere.
IMP-1 inhibitor: inhibitors of Pseudomonas aeruginosa IMP-1 metallo-beta-lactamase | actives 0.45% (n = 290,000) | AID 1556 | purified IMP-1, nitrocefin hydrolysis, epi-absorbance fluorescence | inhibition, % at 5.6 µM;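 active means inhibition above the mean plus 3 SD of all compounds in the same screening run, cut at about 4.5% in these data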
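System: Purified recombinant IMP-1 metallo-beta-lactamase enzyme | Measured by: Fluorescence quenching readout, ex 480/em 530 nm | Replication: Singlicate | Incubation: 15 min preincubation plus 25 min reaction at 25 °C | Evaluation: Percent inhibition from optical density relative to buffer-blank wells | Benchmarks: DMSO with and without IMP-1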
VIM-2 inhibitor: blocks Pseudomonas aeruginosa VIM-2 metallo-beta-lactamase. purified VIM-2, nitrocefin hydrolysis, epi-absorbance fluorescence. inhibition, % at 5.6 µM. actives 0.89% (n = 290,000);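 active means inhibition above the mean of all tested compounds plus 3 SD, cutoff set per screening run, cut at about 7.5% in these data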;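 further: red hydrolysis product quenches plate fluorescence so inhibitors raise well fluorescence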
697 NFkB inh: lowers PMA/ionomycin-induced NF-kB signal in 697 B cells; actives 0.33% (n = 330,000); inhibition, % at 4 µM; 697 B-cell NF-kB luciferase reporter, 16 h; in the data active means inhibition above about 35%
Jurkat NFkB inh: lowers PMA/ionomycin-induced NF-kB signal in Jurkat cells | actives 0.53% (n = 330,000) | inhibition, % at 4 µM | PMA/ionomycin-induced NF-kB luciferase reporter, luminescence; in the data active means inhibition above about 50%
Mdm2 MdmX PPI: disrupts the human Mdm2-MdmX interaction; inhibition, % at 8 µM; SaOS-2 split-luciferase Mdm2/MdmX complementation, luminescence; actives 3% (n = 330,000); AID 485346; O15151+Q00987;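 active means inhibition of at least 50% at 8 µM in the primary screen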
Target sequence (O15151 whole entry, looked up): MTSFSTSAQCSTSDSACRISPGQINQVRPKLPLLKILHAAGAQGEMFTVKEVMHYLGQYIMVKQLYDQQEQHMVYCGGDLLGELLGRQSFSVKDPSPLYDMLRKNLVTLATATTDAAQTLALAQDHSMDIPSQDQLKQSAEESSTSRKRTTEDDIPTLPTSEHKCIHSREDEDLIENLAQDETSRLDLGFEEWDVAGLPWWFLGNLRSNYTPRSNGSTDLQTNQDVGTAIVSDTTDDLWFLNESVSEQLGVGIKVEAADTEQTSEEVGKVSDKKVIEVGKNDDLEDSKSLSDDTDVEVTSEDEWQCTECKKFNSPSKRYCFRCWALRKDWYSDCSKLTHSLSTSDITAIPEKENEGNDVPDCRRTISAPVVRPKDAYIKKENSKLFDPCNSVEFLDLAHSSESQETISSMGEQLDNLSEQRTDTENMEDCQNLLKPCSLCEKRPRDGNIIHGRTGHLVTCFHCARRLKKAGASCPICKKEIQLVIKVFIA
Target sequence (Q00987 whole entry, looked up): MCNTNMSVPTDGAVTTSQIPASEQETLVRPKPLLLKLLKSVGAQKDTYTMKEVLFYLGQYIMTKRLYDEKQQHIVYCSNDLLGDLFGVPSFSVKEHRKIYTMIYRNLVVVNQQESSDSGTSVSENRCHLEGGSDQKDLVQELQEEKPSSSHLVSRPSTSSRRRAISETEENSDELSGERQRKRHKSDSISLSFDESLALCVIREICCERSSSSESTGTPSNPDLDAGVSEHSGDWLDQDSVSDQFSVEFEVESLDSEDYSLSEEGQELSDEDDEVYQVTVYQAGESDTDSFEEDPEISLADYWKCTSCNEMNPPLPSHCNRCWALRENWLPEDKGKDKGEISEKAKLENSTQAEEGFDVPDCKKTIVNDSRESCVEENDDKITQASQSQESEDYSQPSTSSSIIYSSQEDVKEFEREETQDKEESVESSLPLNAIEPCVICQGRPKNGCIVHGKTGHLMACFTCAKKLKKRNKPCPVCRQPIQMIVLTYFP
aSyn 5UTR inh: 5' untranslated region of α-synuclein, MLPCN primary screen; alpha-synuclein 5'UTR reporter, inhibitor activity; inhibition, % (tested at 7.5 µM); actives 0.82% (n = 300,000); AID 1813; in the data active means inhibition above about 60%;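 further: H4 neuroglioblastoma cells stably carrying SNCA 5'UTR luciferase fusion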
697 NFkB conf: inhibitors of the PMA/ionomycin-induced NF-kB reporter in 697 B cells, retest; actives 35% (n = 2,000); inhibition, % at 4 µM; shares compounds with 697 NFkB inh; 697 B-cell NF-kB luciferase, 16 h; AID 449746; in the data active means inhibition mostly above about 28%, no sharp cut-off; inactive means mostly below about 22%
Mdm2 MdmX conf: human Mdm2/MdmX binding inhibition, confirmed; actives 55% (n = 10,000); shares compounds with Mdm2 MdmX PPI; AID 489028; luminescent assay; inhibition, % at 8 µM; in the data active means inhibition above about 40%
Full FLuc ctr: full-length luciferase inhibition in Mdm2/MdmX counter-screen | actives 77% (n = 6,200) | inhibition, % at 8 µM | shares compounds with Mdm2 MdmX PPI | AID 504607 | SaOS-2 full-length luciferase counterscreen, luminescence;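 active means mean inhibition at 8 µM reaching about 37%, which flags the compound as non-specific, limit read from the data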;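 further: p53-null SaOS-2 cells with luciferase driven by a doxycycline-inducible promoter; compound on cells about two nights before reading with doxycycline added after day one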
Hits are given with their value; – = inactive; · = no result shown.

SMILES	IMP-1 inhibitor	VIM-2 inhibitor	697 NFkB inh	Jurkat NFkB inh	Mdm2 MdmX PPI	aSyn 5UTR inh	697 NFkB conf	Mdm2 MdmX conf	Full FLuc ctr
COc1ccc(CCN(C)C(=O)CCNS(=O)(=O)c2ccccc2C(F)(F)F)cc1OC	·	·	–	–	–	·	·	·	·
CC1CCCC(C)N1C(=O)COC(=O)c1n[nH]c(=O)c2ccccc12 (configuration not stated)	·	·	–	–	–	·	·	·	·
Cc1c(NC(=O)CSc2nnc3c4ccccc4n(CCc4ccccc4)c3n2)c(=O)n(-c2ccccc2)n1C	–	–	–	–	100.3	–	–	90.5	52.0
Cc1ccc(NC(=O)Cn2c(O)c(N=NC(N)=S)c3ccccc32)cc1	–	–	39.8	–	51.2	–	–	–	64.8
CN(C)c1ccc(C(=O)c2ccc(N(C)C)c3ccccc23)cc1	–	–	–	–	56	89	–	50	181
CCCCn1c(SCC(=O)Nc2cc(C)on2)nc2cc(S(N)(=O)=O)ccc21	·	·	–	–	–	·	·	·	·
O=C(CCCN1C(=O)/C(=C/c2ccccc2Cl)SC1=S)NNC(=O)c1ccccc1Cl	–	–	69.0	–	56.4	100.3	65.0	–	·
Cc1c(NC(=O)c2cc(-c3cccs3)nc3ccccc23)c(=O)n(-c2ccccc2)n1C	–	–	39	–	57	–	–	–	·
CCOc1ccc(CCNC(=O)COC(=O)c2ccc(S(=O)(=O)N3CCCC3)cc2)cc1OCC	·	·	–	–	–	–	·	·	·
O=c1[nH]c(=O)n(Cc2ccco2)c2c1C(C(F)(F)F)(C(F)(F)F)N=C(C1CCCCC1)N2	–	–	–	–	–	–	·	·	·
COCCN1C(=O)N(c2ccc(OC)cc2)C(=O)C1CC(=O)Nc1cccc(F)c1 (configuration not stated)	–	–	–	–	–	–	·	·	·
Cn1nc(-c2ccc(C(=O)NCC3CCCO3)cc2)c2ccccc2c1=O (configuration not stated)	–	–	–	–	–	–	·	·	·
CCN1CCCC1CNC(=O)C(=O)NC(C)C (configuration not stated)	–	–	–	–	–	–	·	·	·
O=C1CC(c2cccs2)c2cc3c(cc2N1)OCCO3 (configuration not stated)	–	–	–	–	–	–	·	·	·
Cn1nnnc1Sc1ncnc2scc(Br)c12	·	·	37	–	99	·	60	–	·
CC(=O)N1CCN(C(=O)c2ccc(Cl)c(S(=O)(=O)N3CCc4ccccc43)c2)CC1	·	·	–	–	–	·	·	·	·
COc1cc(NC(=O)c2cc3c(C)nc4ccccc4c3o2)cc(OC)c1OC	–	–	37	–	59	–	44	–	·
COC(=O)C1C(=O)C2=C(CC1C)Nc1ccccc1NC2c1cccs1 (configuration not stated)	–	–	–	–	–	–	·	·	·
Cc1ccc(S(=O)(=O)Nc2ccc(S(=O)(=O)Nc3nccs3)cc2)cc1C	·	·	–	–	–	·	·	·	·
Cc1ccccc1-c1nnc(-c2ccc(Cl)cc2)o1	–	–	–	–	–	–	·	·	·
CC(C)c1cc(C(=O)NC2CCCc3c2cnn3-c2ccccc2F)no1 (configuration not stated)	–	–	–	–	89.7	–	–	76.7	–
Cn1nc(-c2ccc(Cl)cc2)nc2c(=O)n(C)c(=O)nc1-2	–	–	–	–	83	110	–	80	–
CCC(C)NC(=O)c1ccc(-n2c(=S)[nH]c3ccccc3c2=O)cc1 (configuration not stated)	–	–	40.6	–	–	–	–	·	·
CCCSC1=C(C#N)C(c2ccc(Cl)cc2Cl)CC(=O)N1 (configuration not stated)	–	–	–	–	–	–	·	·	·
CCC(C)c1ccc(-c2cc(C(=O)OCC(=O)Nc3cc(C)on3)c3ccccc3n2)cc1 (configuration not stated)	–	–	–	–	–	–	–	·	·
SMILES	IMP-1 inhibitor	VIM-2 inhibitor	697 NFkB inh	Jurkat NFkB inh	Mdm2 MdmX PPI	aSyn 5UTR inh	697 NFkB conf	Mdm2 MdmX conf	Full FLuc ctr
COc1ccc(/C=C\C(=O)O[C@@H]2C(O)C(O[C@@H]3OC(C)[C@H](O[C@@H]4OCC(O[C@H]5O[C@H](CO)[C@@H](O)C(O)C5O)C(O)C4O)C(O)C3O)[C@H](OC(=O)[C@]34CCC(C)(C)C[C@@H]3C3=CCC5[C@@]6(C)CC(O)C(O[C@@H]7OC(CO)C(O)[C@H](O)[C@H]7O)[C@@](C)(C(=O)O)C6CC[C@@]5(C)[C@]3(CO)CC4)O[C@H]2C)cc1 (some centres not stated)	·	·	49.2	–	78.7	·	43.7	58.6	–
Cn1c(=O)c2c(SCC(=O)Nc3ccccc3F)nc(-c3ccccc3F)nc2n(C)c1=O	–	–	48	–	71	–	12	–	61
O=C(CCCl)Nc1nc2c(s1)CCc1ccccc1-2	–	–	–	–	68.5	–	–	61.5	–
CC(=O)Nc1ccc(N2CCCCC2)cc1	–	–	–	–	–	–	·	·	·
CC(C)CN(C(=O)COC(=O)C12CC3CC(CC(C3)C1)C2)c1c(N)n(Cc2ccccc2)c(=O)[nH]c1=O	·	·	50	–	61	–	52	72	47
Cc1ccc2nc(-c3ccc(NC(=O)CN4CCN(c5ccccn5)CC4)cc3)sc2c1	–	–	–	–	–	–	–	·	·
CCOc1ccccc1CNC(=O)c1cc2oc3ccccc3c2n1CC	–	–	–	–	93	66	–	89	–
CCOC(=O)c1cc(CC)sc1N1C(=O)CC(Sc2ccccc2C(=O)O)C1=O (configuration not stated)	–	–	–	–	–	–	·	·	·
C[C@H](NC(=O)c1nc[nH]c1C(=O)NCCCCCN)C(=O)OCc1ccccc1	·	·	–	–	–	–	·	·	·
Cc1c(/C=N/NC(=O)c2cccs2)c2ccccc2n1Cc1ccccc1Cl	–	–	–	–	72	–	–	65	90
O=c1nc(Nc2ccc(OCc3ccccc3)cc2)sc2ncccc12	–	–	–	–	69	–	–	82	–
Cc1nnc2ccc(-c3ccc(NS(=O)(=O)c4ccccc4)cc3)nn12	·	·	38	–	–	·	–	·	·
COCCn1c(SC(C)C(=O)Nc2ncc(Cl)cc2Cl)nc2ccccc21 (configuration not stated)	–	–	–	–	66.7	–	–	50.0	57.8
CCCCNc1c(-c2ccc(-c3ccc(OC)cc3)c(OC)c2)nc2ccccn12	·	·	–	–	–	·	·	·	·
CCOc1ccc(-c2nnc(-c3cccs3)o2)cc1	–	–	–	–	–	–	–	·	·
CC(=O)Nc1cn(-c2ccccc2)nc1-c1ccccc1	–	–	–	–	–	–	·	·	·
CCOc1cc(CNCCc2ccc(S(N)(=O)=O)cc2)ccc1OCc1ccccc1	–	–	·	·	·	–	·	·	·
CC(C(=O)N1CCc2ccccc21)N1CCN(c2cccc(C(F)(F)F)c2)CC1 (configuration not stated)	–	–	–	–	–	–	·	·	·
COc1cccc(CNC(=O)c2cc3oc4ccccc4c3n2C)c1OC	–	–	–	–	97	–	–	96	47
CC(C)c1nc(SCC(=O)NCc2ccccc2)n[nH]1	–	–	–	–	–	·	·	·	·
